Assay results gathered from unrelated publications.
SLC22A2: Solute carrier family 22 member 2 (SLC22A2, Homo sapiens, UniProt O15244)
HDAC7: Histone deacetylase 7 (HDAC7, Homo sapiens, UniProt Q8WUI4)
CSNK1A1: Casein kinase I isoform alpha (CSNK1A1, Homo sapiens, UniProt P48729)
HDAC10: Polyamine deacetylase HDAC10 (HDAC10, Homo sapiens, UniProt Q969S8)
PLA2G6: 85/88 kDa calcium-independent phospholipase A2 (PLA2G6, Homo sapiens, UniProt O60733)
SLC22A12: Solute carrier family 22 member 12 (SLC22A12, Homo sapiens, UniProt Q96S37)

Compound | target | test | test system | setting | IC50
CC(C)NC(=O)COc1cccc(-c2nc(Nc3ccc4[nH]ncc4c3)c3ccccc3n2)c1 | SLC22A2 | transporter uptake, inhibitor, radiometric | HEK293 |  | > 1 µM
COc1ccc(N(Cc2csc(-c3ccc(C)cc3)n2)C(=O)CCCCCC(=O)NO)cc1 | HDAC7 | enzyme activity, inhibitor |  |  | > 10 µM
CCCc1ccn2c(-c3ccncc3)c(-c3ccc(F)cc3)nc2c1 | CSNK1A1 | enzyme activity, inhibitor, ADP detection |  |  | 0.97 µM
O=C1CCC(N2C(=O)c3cccc(NCC(=O)OCCCCc4cn(CCCCCCN5CCc6c(c7ccccc7n6Cc6ccc(C(=O)NO)cc6)C5)nn4)c3C2=O)C(=O)N1 (centres unmarked) | HDAC10 | enzyme activity, inhibitor, fluorescence |  |  | 0.017 µM
CN1CCC(CNc2ccc3ncc(-c4cccc(OC(F)(F)F)c4)n3n2)CC1 | Beta-2 adrenergic receptor (ADRB2, Homo sapiens, UniProt P07550) | cAMP, antagonist |  |  | 8.31 µM
COc1ccn2nc(-c3ccc(F)cc3)c(-c3ccncc3)c2c1 | CSNK1A1 | enzyme activity, inhibitor, ADP detection |  |  | 2.1 µM
O=C(CCCCCCCCO)C(F)(F)F | PLA2G6 | enzyme activity, inhibitor |  |  | 12.7 µM
Fc1ccc(Cc2[nH]nc(-c3ccccn3)c2-c2ccnc3ccccc23)cc1 | CSNK1A1 | enzyme activity, inhibitor, ADP detection |  |  | 11 µM
Fc1ccc(-c2nn3cc(F)ccc3c2-c2ccncc2)cc1 | CSNK1A1 | enzyme activity, inhibitor, ADP detection |  |  | 2.4 µM
COc1c(Cl)cccc1Nc1c(-c2ccncc2OC[C@@H]2COCCO2)[nH]c2c1C(=O)NCC2 | Epithelial discoidin domain-containing receptor 1 (DDR1, Homo sapiens, UniProt Q08345) | ligand displacement, TR-FRET |  |  | 0.11 µM
CC(C)(C)c1ccn2nc(-c3ccc(F)cc3)c(-c3ccncc3)c2c1 | CSNK1A1 | enzyme activity, inhibitor, ADP detection |  |  | 8.7 µM
O=CCCCCCCCC(=O)C(F)(F)F | PLA2G6 | enzyme activity, inhibitor |  |  | 41.2 µM
CC(=O)N[C@@H](CC(C)C)C(=O)N[C@@H](CC(C)C)C(=O)N[C@H](C=O)CCCNC(=N)N | Kallikrein-1 (KLK1, Homo sapiens, UniProt P06870) | enzyme activity, inhibitor |  |  | 3.9 µM
CCc1oc2cc(F)c(F)cc2c1C(=O)c1cc(Br)c(O)c(Br)c1 | SLC22A12 | transporter uptake, inhibitor, radiometric |  | oocytes | 0.245 µM
CC(C)(O)c1coc(S(=O)(=O)NC(=O)c2cc3ccccc3n2Cc2ccc(Br)c3ccccc23)c1 | SLC22A12 | transporter uptake, inhibitor, radiometric |  |  | 9.76 µM
Oc1ccccc1-c1n[nH]cc1-c1ccnc2ccccc12 | CSNK1A1 | enzyme activity, inhibitor, ADP detection |  |  | 3.1 µM
Cc1cc(N)c2ccccc2[n+]1CCCCCCCCCC[n+]1c(C)cc(N)c2ccccc21 | SLC22A2 | transporter uptake, inhibitor, fluorescence |  |  | 0.0882 µM
O=C(NS(=O)(=O)c1ccccc1)c1cc2ccccc2n1Cc1ccc(C2CC2)c2ccccc12 | SLC22A12 | transporter uptake, inhibitor, radiometric |  |  | 4.09 µM
CN(CCCCCCNC(=O)COc1ccc(C2CCC(=O)NC2=O)cc1)Cc1cn(Cc2ccc(C(=O)NO)cc2)c2ccccc12 (centres unmarked) | HDAC10 | enzyme activity, inhibitor, fluorescence |  |  | 0.012 µM
c1coc(-c2n[nH]cc2-c2ccnc3ccccc23)c1 | CSNK1A1 | enzyme activity, inhibitor, ADP detection |  |  | 3.4 µM
O=C(CNc1cccc2c1C(=O)N(C1CCC(=O)NC1=O)C2=O)NCCCCCCN1CCc2c(c3ccccc3n2Cc2ccc(C(=O)NO)cc2)C1 (centres unmarked) | HDAC10 | enzyme activity, inhibitor, fluorescence |  |  | 0.022 µM
c1ccc(Cn2cc(-c3ccnc4ccccc34)c(-c3ccccn3)n2)cc1 | CSNK1A1 | enzyme activity, inhibitor, ADP detection |  |  | 5.9 µM
Cc1ccc(S(=O)(=O)NC(=O)c2cc3ccccc3n2Cc2ccc(C3CC3)c3ccccc23)cc1 | SLC22A12 | transporter uptake, inhibitor, radiometric |  |  | 14 µM
Oc1ccc2c(-c3ccncc3)c(-c3ccc(F)cc3)nn2c1 | CSNK1A1 | enzyme activity, inhibitor, ADP detection |  |  | 1.6 µM
O=C(O)/C=C/c1nccc2c3ccccc3n(Cc3ccc(Br)c4ccccc34)c12 | SLC22A12 | transporter uptake, inhibitor, radiometric |  |  | 3.02 µM
c1ccc(Cc2[nH]nc(-c3ccccn3)c2-c2ccnc3ccccc23)cc1 | CSNK1A1 | enzyme activity, inhibitor, ADP detection |  |  | 3.5 µM
COc1ccc(N(Cc2nc(-c3ccc(F)cc3)cs2)C(=O)CCCCCC(=O)NO)cc1 | HDAC7 | enzyme activity, inhibitor |  |  | > 10 µM
O=C(NO)c1ccc(Cn2cnc3c(Nc4cccc([N+](=O)[O-])c4)ncnc32)cc1 | HDAC7 | enzyme activity, inhibitor |  |  | 0.117 µM
Nc1ncnc2c1ncn2[C@@H]1O[C@H](CSCC[C@H](N)C(=O)O)[C@@H](O)[C@H]1O | Histone-lysine N-methyltransferase SETD2 (SETD2, Homo sapiens, UniProt Q9BYW2) | enzyme activity, inhibitor |  |  | 2.11 µM
